test system: A549; experiment: Growth inhibition of human A549 cells after 48 hrs by MTT assay; type: functional, cell-based; settings: A549, 48 h

Q: With COc1ccc(N(C)c2nc(C)nc3ccccc23)cc1OCCCCCC[Se]C#N as the molecule, how does the IC50 read?
A: The IC50 was 5520 nM.

Q: Which IC50 does the source give for COc1cccc2c1C(=O)c1c(O)c3c(c(O)c1C2=O)C[C@@](O)(C(=O)CO)C[C@@H]3O[C@H]1C[C@H](N)[C@H](O)[C@H](C)O1 [DOXORUBICIN] here?
A: Its IC50 is 2900 nM.

Q: Which IC50 does the source give for COc1ccc(N(C)c2nc(C)nc3ccccc23)cc1C(=O)OCCCC[Se]C#N here?
A: Its IC50 is 155 nM.

Q: With COc1ccc(N(C)c2nc(C)nc3ccccc23)cc1C(=O)NCC[Se]C#N as the molecule, how does the IC50 read?
A: Its IC50 is 187 nM.

Q: For C[Se]c1ccc(N(C)c2nc(C)nc3ccccc23)cc1Cl, which IC50 is on record?
A: The IC50 was 2 nM.

Q: With COc1ccc(N(C)c2nc(C)nc3ccccc23)cc1C(=O)OCCC[Se]C#N as the molecule, how does the IC50 read?
A: The IC50 was 250 nM.

Q: Which IC50 does the source give for COc1ccc(N(C)c2nc(C)nc3ccccc23)cc1OCCC[Se]C#N here?
A: Its IC50 is 382 nM.

Q: For [2H]C([2H])([2H])c1nc(N(C)c2ccc([Se]C)cc2)c2ccccc2n1, which IC50 is on record?
A: The IC50 was 3 nM.

Q: Which IC50 does the source give for C[Se]c1ccc(N(C)c2nc(C3CC3)nc3ccccc23)cc1 here?
A: Its IC50 is 13 nM.

test system: HCT-116; experiment: Growth inhibition of human HCT116 cells after 48 hrs by MTT assay; type: functional, cell-based; settings: HCT-116, 48 h
Outline: (§1)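 MTT assay: log-phase cells plated at 5 × 10³/well for 24 h, then exposed to a range of test concentrations for 48 h. MTT (5 mg/mL) added for 4 h, formazan dissolved in DMSO, absorbance read at 570 nm. IC50 is the concentration giving 50% growth inhibition, from dose-response curves; at least three independent experiments, mean ± SE.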

Q: Which IC50 does the source give for COc1ccc(N(C)c2nc(C)nc3ccccc23)cc1OCCCCCC[Se]C#N here?
A: The IC50 was 6180 nM.

Q: Which IC50 does the source give for COc1ccc(N(C)c2nc(C)nc3ccccc23)cc1C(=O)OCCCC[Se]C#N here?
A: The IC50 was 662 nM.

Q: For COc1ccc(N(C)c2nc(C)nc3ccccc23)cc1C(=O)NCC[Se]C#N, which IC50 is on record?
A: Its IC50 is 313 nM.

Q: With C[Se]c1ccc(N(C)c2nc(C)nc3ccccc23)cc1Cl as the molecule, how does the IC50 read?
A: The IC50 was 5 nM.

Q: Which IC50 does the source give for COc1ccc(N(C)c2nc(C)nc3ccccc23)cc1C(=O)OCCC[Se]C#N here?
A: Its IC50 is 720 nM.

Q: Which IC50 does the source give for COc1ccc(N(C)c2nc(C)nc3ccccc23)cc1OCCC[Se]C#N here?
A: The IC50 was 852 nM.

Q: For [2H]C([2H])([2H])c1nc(N(C)c2ccc([Se]C)cc2)c2ccccc2n1, which IC50 is on record?
A: The IC50 was 3 nM.

Q: With C[Se]c1ccc(N(C)c2nc(C3CC3)nc3ccccc23)cc1 as the molecule, how does the IC50 read?
A: Its IC50 is 15 nM.

test system: HepG2; experiment: Growth inhibition of human HepG2 cells after 48 hrs by MTT assay; type: functional, cell-based; settings: HepG2, 48 h; outline: as §1

Q: With COc1ccc(N(C)c2nc(C)nc3ccccc23)cc1OCCCCCC[Se]C#N as the molecule, how does the IC50 read?
A: Its IC50 is 4890 nM.

Q: For COc1cccc2c1C(=O)c1c(O)c3c(c(O)c1C2=O)C[C@@](O)(C(=O)CO)C[C@@H]3O[C@H]1C[C@H](N)[C@H](O)[C@H](C)O1 [DOXORUBICIN], which IC50 is on record?
A: The IC50 was 1890 nM.

Q: With COc1ccc(N(C)c2nc(C)nc3ccccc23)cc1C(=O)OCCCC[Se]C#N as the molecule, how does the IC50 read?
A: The IC50 was 975 nM.

Q: With COc1ccc(N(C)c2nc(C)nc3ccccc23)cc1C(=O)NCC[Se]C#N as the molecule, how does the IC50 read?
A: The IC50 was 179 nM.

Q: For C[Se]c1ccc(N(C)c2nc(C)nc3ccccc23)cc1Cl, which IC50 is on record?
A: Its IC50 is 4 nM.

Q: For COc1ccc(N(C)c2nc(C)nc3ccccc23)cc1C(=O)OCCC[Se]C#N, which IC50 is on record?
A: The IC50 was 340 nM.

Q: With COc1ccc(N(C)c2nc(C)nc3ccccc23)cc1OCCC[Se]C#N as the molecule, how does the IC50 read?
A: The IC50 was 1040 nM.

Q: For [2H]C([2H])([2H])c1nc(N(C)c2ccc([Se]C)cc2)c2ccccc2n1, which IC50 is on record?
A: The IC50 was 5 nM.

Q: For C[Se]c1ccc(N(C)c2nc(C3CC3)nc3ccccc23)cc1, which IC50 is on record?
A: Its IC50 is 32 nM.

test system: MDA-MB-231; experiment: Growth inhibition of human MDA-MB-231 cells after 48 hrs by MTT assay; type: functional, cell-based; settings: MDA-MB-231, 48 h; outline: as §1

Q: For COc1ccc(N(C)c2nc(C)nc3ccccc23)cc1OCCCCCC[Se]C#N, which IC50 is on record?
A: The IC50 was 3550 nM.

Q: Which IC50 does the source give for COc1ccc(N(C)c2nc(C)nc3ccccc23)cc1C(=O)OCCCC[Se]C#N here?
A: Its IC50 is 554 nM.

Q: Which IC50 does the source give for COc1ccc(N(C)c2nc(C)nc3ccccc23)cc1C(=O)NCC[Se]C#N here?
A: The IC50 was 1250 nM.

Q: Which IC50 does the source give for C[Se]c1ccc(N(C)c2nc(C)nc3ccccc23)cc1Cl here?
A: The IC50 was 7 nM.

Q: Which IC50 does the source give for COc1ccc(N(C)c2nc(C)nc3ccccc23)cc1C(=O)OCCC[Se]C#N here?
A: The IC50 was 1180 nM.

Q: Which IC50 does the source give for COc1ccc(N(C)c2nc(C)nc3ccccc23)cc1OCCC[Se]C#N here?
A: The IC50 was 815 nM.

Q: With [2H]C([2H])([2H])c1nc(N(C)c2ccc([Se]C)cc2)c2ccccc2n1 as the molecule, how does the IC50 read?
A: The IC50 was 9 nM.

Q: Which IC50 does the source give for C[Se]c1ccc(N(C)c2nc(C3CC3)nc3ccccc23)cc1 here?
A: The IC50 was 18 nM.

test system: LoVo; experiment: Growth inhibition of human LoVo cells after 48 hrs by MTT assay; type: functional, cell-based; settings: not given; outline: as §1

Q: Which IC50 does the source give for COc1ccc(N(C)c2nc(C)nc3ccccc23)cc1OCCCCCC[Se]C#N here?
A: Its IC50 is 8580 nM.

Q: For COc1ccc(N(C)c2nc(C)nc3ccccc23)cc1C(=O)OCCCC[Se]C#N, which IC50 is on record?
A: The IC50 was 1080 nM.

Q: Which IC50 does the source give for COc1ccc(N(C)c2nc(C)nc3ccccc23)cc1C(=O)NCC[Se]C#N here?
A: The IC50 was 561 nM.

Q: For C[Se]c1ccc(N(C)c2nc(C)nc3ccccc23)cc1Cl, which IC50 is on record?
A: Its IC50 is 3 nM.

Q: For COc1ccc(N(C)c2nc(C)nc3ccccc23)cc1C(=O)OCCC[Se]C#N, which IC50 is on record?
A: The IC50 was 854 nM.

Q: For COc1ccc(N(C)c2nc(C)nc3ccccc23)cc1OCCC[Se]C#N, which IC50 is on record?
A: The IC50 was 921 nM.

Q: For [2H]C([2H])([2H])c1nc(N(C)c2ccc([Se]C)cc2)c2ccccc2n1, which IC50 is on record?
A: Its IC50 is 5 nM.

Q: Which IC50 does the source give for C[Se]c1ccc(N(C)c2nc(C3CC3)nc3ccccc23)cc1 here?
A: Its IC50 is 11 nM.

test system: RKO; experiment: Growth inhibition of human RKO cells after 48 hrs by MTT assay; type: functional, cell-based; settings: not given; outline: as §1

Q: For COc1ccc(N(C)c2nc(C)nc3ccccc23)cc1OCCCCCC[Se]C#N, which IC50 is on record?
A: Its IC50 is 1540 nM.

Q: With COc1ccc(N(C)c2nc(C)nc3ccccc23)cc1C(=O)OCCCC[Se]C#N as the molecule, how does the IC50 read?
A: Its IC50 is 1020 nM.

Q: For COc1ccc(N(C)c2nc(C)nc3ccccc23)cc1C(=O)NCC[Se]C#N, which IC50 is on record?
A: The IC50 was 1170 nM.

Q: Which IC50 does the source give for C[Se]c1ccc(N(C)c2nc(C)nc3ccccc23)cc1Cl here?
A: The IC50 was 4 nM.

Q: For COc1ccc(N(C)c2nc(C)nc3ccccc23)cc1C(=O)OCCC[Se]C#N, which IC50 is on record?
A: Its IC50 is 1140 nM.

Q: With COc1ccc(N(C)c2nc(C)nc3ccccc23)cc1OCCC[Se]C#N as the molecule, how does the IC50 read?
A: The IC50 was 799 nM.

Q: Which IC50 does the source give for [2H]C([2H])([2H])c1nc(N(C)c2ccc([Se]C)cc2)c2ccccc2n1 here?
A: The IC50 was 8 nM.

Q: Which IC50 does the source give for C[Se]c1ccc(N(C)c2nc(C3CC3)nc3ccccc23)cc1 here?
A: The IC50 was 21 nM.

test system: A549/CDDP; experiment: Growth inhibition of human A549/CDDP cells after 48 hrs by MTT assay; type: functional, cell-based; settings: not given; outline: as §1

Q: For COc1cccc2c1C(=O)c1c(O)c3c(c(O)c1C2=O)C[C@@](O)(C(=O)CO)C[C@@H]3O[C@H]1C[C@H](N)[C@H](O)[C@H](C)O1 [DOXORUBICIN], which IC50 is on record?
A: The IC50 was 4590 nM.

test system: not listed separately; experiment: Growth inhibition of human HepG2/DOX cells after 48 hrs by MTT assay; type: functional, cell-based; settings: not given; outline: as §1

Q: Which IC50 does the source give for COc1cccc2c1C(=O)c1c(O)c3c(c(O)c1C2=O)C[C@@](O)(C(=O)CO)C[C@@H]3O[C@H]1C[C@H](N)[C@H](O)[C@H](C)O1 [DOXORUBICIN] here?
A: The IC50 was over 10000 nM.

test system: not listed separately; experiment: Resistance factor, ratio of IC50 for human A549/CDDP cells to IC50 for human A549 cells; type: functional; settings: not given
Outline: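 MTT assay: log-phase cells were seeded at 5 × 10³/well for 24 h, then exposed to a concentration series for 48 h. MTT (5 mg/mL) was added for 4 h, formazan was dissolved in DMSO, and A570 was read. IC50 values came from dose–response curves of at least three independent experiments. Resistance factor = IC50 in the resistant line / IC50 in the parental sensitive line.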

Q: For COc1cccc2c1C(=O)c1c(O)c3c(c(O)c1C2=O)C[C@@](O)(C(=O)CO)C[C@@H]3O[C@H]1C[C@H](N)[C@H](O)[C@H](C)O1 [DOXORUBICIN], which “Ratio IC50” value is on record?
A: Its value is 1.58.

— ChEMBL document CHEMBL4020840, “Synthesis and Biological Evaluation of Selenium-Containing 4-Anilinoquinazoline Derivatives as Novel Antimitotic Agents” (J Med Chem, 2018)
